From article PMC4227764 (Nucleic Acids Research, 2014)
Read-outs that look alike come from different tables or passages of the source.

Tests used:
[1] = target: T1, B. subtilis RNase P (Bacillus subtilis, UniProt P25814); assay: RNase P cleavage activity in response to HTS reagents; assay type: biochemical
T1 sequence (P25814 1-116): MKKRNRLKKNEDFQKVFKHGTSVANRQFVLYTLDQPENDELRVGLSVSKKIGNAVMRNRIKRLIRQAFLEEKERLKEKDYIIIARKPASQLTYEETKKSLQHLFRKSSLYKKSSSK
Summary of the method: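 B. subtilis holoenzyme formed by adding P protein to refolded P RNA, 30 min at 37°C. Enzyme pre-incubated 30 min with 2% DMSO at 30°C. Reaction started with an equal volume of Fl-pre-tRNAAsp substrate, quenched with 80 mM CaCl2 at various times. Fluorescence polarization read at λex 485 nm / λem 520 nm.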

[2] = system: Escherichia coli RNase P; conditions: cited from earlier work
[3] = system: Fl-pre-tRNA^Asp; assay: FA titration: binding of compounds to Fl-pre-tRNA^Asp; design: species or system Bacillus subtilis; conditions: for change in anisotropy (ΔFA) upon binding to Fl-pre-tRNA^Asp: Figure 4A, buffer B; for Kd: read-out: Kd for Fl-pre-tRNA^Asp, 37°C
Summary of the method: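 RNA first heat-denatured 3 min at 95°C, then refolded at 37°C. Kd taken from the dependence of the FA signal on compound concentration. Competition run at fixed compound with varied yeast tRNAMix in buffer B.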

[4] = target: Bacillus subtilis RNase P; assay type: biochemical; conditions: read-out: IC50 for inhibition of RNase P; Buffer B (pH 7.2, 10 mM MgCl2, 100 mM KCl), 50 nM Fl-pre-tRNA^Asp, 0.4 nM RNase P, 4 nM P protein, 37°C
[5] = target: Dictyostelium discoideum RNase P; conditions: read-out: Ki (non-competitive); cited from earlier work
[6] = target: native yeast tRNA^Phe; conditions: cited from earlier work
[7] = Buffer B + 12 mg/ml yeast tRNA^Mix
[8] = Buffer B, 50 nM Fl-pre-tRNA^Asp

change in anisotropy (ΔFA) upon binding to Fl-pre-tRNA^Asp [3] [mA] | Kd [3, 7] [µM] | Kd [3, 8] [µM] | IC50 [4] [µM] | Compound | IC50 [2] [µM] | further results
 |  |  |  | nonidet P-40 [NP-40] |  | effect on RNase P activity ([1]; 0.01–0.1% v/v): unaffected
 |  |  |  | COc1ccc(C[C@H](N)C(=O)N[C@H]2[C@@H](O)[C@H](n3cnc4c(N(C)C)ncnc43)O[C@@H]2CO)cc1 [puromycin] | ~3000 | 
 |  |  |  | Spiramycin |  | effect on steady-state turnover [2]: activate the steady-state turnover
~50 | 100 ± 20 | 90 ± 5 | 23 ± 3 | NC[C@@H]1O[C@H](O[C@H]2[C@@H](O)[C@H](O[C@@H]3[C@@H](O)[C@H](N)C[C@H](N)[C@H]3O[C@H]3O[C@H](CN)[C@@H](O)[C@H](O)[C@H]3N)O[C@@H]2CO)[C@H](N)[C@@H](O)[C@@H]1O [NeoB, neomycin B] | 60 | Ki [5]: 143 µM; Kd [6]: 90 µM
~35 | 540 ± 60 | 220 ± 20 | 52 ± 6 | NC[C@H]1O[C@H](O[C@H]2[C@H](O)[C@@H](O[C@H]3O[C@H](CO)[C@@H](O)[C@H](N)[C@H]3O)[C@H](N)C[C@@H]2N)[C@H](N)[C@@H](O)[C@@H]1O [KanB, kanamycin B] |  | 
 |  |  |  | C[S+](C)[O-] [DMSO, dimethyl sulfoxide] |  | inhibition of RNase P activity ([1]; 2% DMSO): 20%
